Calls of active or inactive are those of the source. No cut-off for these calls is given here.
Key:
[1] = test system: Rhizoctonia solani; assay: Antifungal activity against Rhizoctonia solani SRRC 1443 assessed as thin hyphae at 20 uM after 48 hr by microscopic analysis; format: functional, organism-based
[2] = test system: Phytophthora nicotianae; assay: Antifungal activity against Phytophthora parasitica after 48 hr by microplate assay; format: functional, organism-based
Procedure, shortened: (§1)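 Mycelia grown in 1% PDB 48 h at 28 °C, 90 rpm, blended, adjusted to ~10⁵ fragments/mL. Fragments incubated in 24-well plates with peptide at 2–40 µM final in 1% PDB, 2 mL total, 48 h at 90 rpm. MIC recorded as lowest concentration completely inhibiting growth; three replicate experiments.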

[3] = test system: Fusarium graminearum; assay: Antifungal activity against Fusarium graminearum SRRC 1042 after 24 to 48 hr; format: functional, organism-based
Procedure, shortened: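 Conidia harvested in 1% PDB (pH 6.0), diluted to 10⁴ conidia/mL, pregerminated 8 h at 30 °C. Germinated conidia exposed to D4E1 in 1% PDB at 30 °C; four aliquots spread on PDA and colonies counted after 24–48 h at 30 °C. Percent mortality vs 0 µM control; IC50 from dose–response fit of two experiments; MIC = complete growth inhibition.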

[4] = test system: Aspergillus flavus; assay: Antifungal activity against Aspergillus flavus 70-GFP assessed as short germ tube at 25 uM after 8 hr by microscopic analysis relative to control; format: functional, organism-based
Procedure, shortened: (§2)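 A. flavus 70-GFP conidia (10⁶/mL) incubated 8 h at 30 °C with 0–25 µM peptide in 1% PDB. Germ tube and spore morphology examined by GFP fluorescence microscopy (excitation 480 nm, emission 530 nm). Repeated twice.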

[5] = test system: Fusarium oxysporum; assay: Antifungal activity against Fusarium oxysporum SRRC 187 after 24 to 48 hr; format: functional, organism-based
Procedure, shortened: (§3)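 Conidia diluted to 10⁴/mL (Fusarium) or 10⁵/mL and germinated 8 h at 30 °C (A. flavus, Fusarium, P. italicum) or overnight at 22 °C. Four 50 µL aliquots spread on PDA, colonies counted after 24–48 h at 30 or 22 °C. Percent mortality vs untreated control fitted by dose–response to give IC50; MIC = complete inhibition; two experiments.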

[6] = test system: Globisporangium ultimum var. sporangiiferum; assay: Antifungal activity against Pythium ultimum var. sporangiiferum after 48 hr by microplate assay; format: functional, organism-based; procedure, shortened: as §1
[7] = test system: Aspergillus flavus; assay: Antifungal activity against Aspergillus flavus 70-GFP assessed as vacuolization in spores at 12.5 uM after 8 hr by microscopic analysis relative to control; format: functional, organism-based; procedure, shortened: as §2
[8] = test system: Cercospora kikuchii; assay: Antifungal activity against Cercospora kikuchii SRRC 1078 after 24 to 48 hr; format: functional, organism-based; procedure, shortened: as §3
[9] = test system: Berkeleyomyces basicola; assay: Antifungal activity against Thielaviopsis basicola SRRC 1277 after 24 to 48 hr; format: functional, organism-based; procedure, shortened: as §3
[10] = test system: Verticillium dahliae; assay: Antifungal activity against Verticillium dahliae SRRC 1030 after 24 to 48 hr; format: functional, organism-based; procedure, shortened: as §3
[11] = test system: Aspergillus flavus; assay: Antifungal activity against Aspergillus flavus 70-GFP assessed as germ tube breakage at 12.5 uM after 8 hr by microscopic analysis relative to control; format: functional, organism-based; procedure, shortened: as §2
[12] = test system: Xanthomonas campestris; assay: Antibacterial activity against Xanthomonas citri subsp. malvacearum race 18 after 24 to 48 hr; format: functional, organism-based, Xanthomonas citri pv. malvacearum
Procedure, shortened: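 X. campestris pv. malvacearum race 18 grown overnight in nutrient broth at 28 °C, 225 rpm, then diluted to 10⁴ CFU/mL. Exposed to D4E1 for 60 min at 28 °C. Four aliquots plated on NB and colonies counted after 24–48 h at 28 °C. Percent mortality vs 0 µM control; IC50 from dose–response curve fit; MIC = complete inhibition; tested twice.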

[13] = test system: Rhizoctonia solani; assay: Antifungal activity against Rhizoctonia solani SRRC 1443 assessed as appearance of extracellular material surrounding hyphae at 20 uM after 48 hr by microscopic analysis; format: functional, organism-based
[14] = test system: Penicillium italicum; assay: Antifungal activity against Penicillium italicum SRRC 2352 after 24 to 48 hr; format: functional, organism-based; procedure, shortened: as §3
[15] = test system: Aspergillus flavus; assay: Antifungal activity against Aspergillus flavus 70-GFP assessed as vacuolization in spores at 6 uM after 8 hr by microscopic analysis relative to control; format: functional, organism-based; procedure, shortened: as §2
[16] = test system: Aspergillus flavus; assay: Antifungal activity against Aspergillus flavus 70-GFP after 24 to 48 hr; format: functional, organism-based
Procedure, shortened: (§4)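 Conidia harvested in 1% PDB (pH 6.0), diluted to 10⁵/mL and germinated before exposure to peptide in 1% PDB. Four 50 µL aliquots plated on PDA and colonies counted after 24–48 h. Percent mortality vs untreated control fitted by dose–response to give IC50; MIC = complete inhibition; each fungus tested at least twice.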

[17] = test system: Alternaria alternata; assay: Antifungal activity against Alternaria alternata SRRC 1107 after 24 to 48 hr; format: functional, organism-based; procedure, shortened: as §4
[18] = test system: Pseudomonas amygdali pv. tabaci; assay: Antibacterial activity against Pseudomonas syringae pv. tabaci after 24 to 48 hr; format: functional, organism-based
[19] = test system: Rhizoctonia solani; assay: Antifungal activity against Rhizoctonia solani SRRC 1443 assessed as jagged hyphae at 20 uM after 48 hr by microscopic analysis; format: functional, organism-based
[20] = test system: Phytophthora cinnamomi; assay: Antifungal activity against Phytophthora cinnamomi after 48 hr by microplate assay; format: functional, organism-based; procedure, shortened: as §1
[21] = test system: Rhizoctonia solani; assay: Antifungal activity against Rhizoctonia solani SRRC 1443 assessed as rough hyphae at 20 uM after 48 hr by microscopic analysis; format: functional, organism-based
[22] = test system: Rhizoctonia solani; assay: Antifungal activity against Rhizoctonia solani SRRC 1443 after 48 hr by microplate assay; format: functional, organism-based; conditions: SRRC 1443, 48 h; procedure, shortened: as §1
[23] = test system: Aspergillus flavus; assay: Antifungal activity against Aspergillus flavus 70-GFP assessed as reduction in spore germination at 25 uM after 8 hr by microscopic analysis relative to control; format: functional; set-up: scale not given: the % may be the effect or the level left
Procedure, shortened: (§5)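 Nongerminated A. flavus 70-GFP conidia (10⁶/mL) exposed to 0–25 µM peptide in 1% PDB, 8 h at 30 °C. Proportion of germinating conidia scored; GFP fluorescence microscopy (ex 480, em 530 nm). Experiment repeated twice; one-way ANOVA with Tukey separation.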

[24] = test system: Aspergillus flavus; assay: Antifungal activity against Aspergillus flavus 70-GFP assessed as reduction in spore germination at 12.5 uM after 8 hr by microscopic analysis relative to control; format: functional, organism-based; procedure, shortened: as §5
[25] = test system: Claviceps purpurea; assay: Antifungal activity against Claviceps purpurea SRRC 118 after 24 to 48 hr; format: functional, organism-based; procedure, shortened: as §3
[26] = test system: Aspergillus flavus; assay: Antifungal activity against Aspergillus flavus 70-GFP assessed as thick germ tube at 25 uM after 8 hr by microscopic analysis relative to control; format: functional, organism-based; procedure, shortened: as §2
[27] = test system: Colletotrichum destructivum; assay: Antifungal activity against Colletotrichum destructivum ATCC 42492 after 24 to 48 hr; format: functional, organism-based; procedure, shortened: as §3
[28] = test system: Aspergillus flavus; assay: Antifungal activity against Aspergillus flavus 70-W after 24 to 48 hr; format: functional, organism-based; procedure, shortened: as §3
[29] = test system: Fusarium verticillioides; assay: Antifungal activity against Fusarium verticillioides SRRC 1082 after 24 to 48 hr; format: functional, organism-based; procedure, shortened: as §3

Substance: H-FKLRAKIKVRLRAKIKL-OH
- Activity [1]: Active
- MIC [2]: 4.67 µM
- IC50 [3]: 2100 nM
- MIC [3]: 25 µM
- Activity [4]: Active
- IC50 [5]: 2050 nM
- MIC [5]: 12.5 µM
- MIC [6]: 13.3 µM
- Activity [7]: Active
- IC50 [8]: 8670 nM
- MIC [8]: 25 µM
- IC50 [9]: 520 nM
- MIC [9]: 6 µM
- IC50 [10]: 600 nM
- MIC [10]: 5.25 µM
- Activity [11]: Active
- IC50 [12]: 190 nM
- MIC [12]: 1.25 µM
- Activity [13]: Active
- IC50 [14]: 5920 nM
- MIC [14]: 25 µM
- Activity [15]: Active
- IC50 [16]: 11000 nM
- MIC [16]: 25 µM
- IC50 [17]: 12400 nM
- MIC [17]: 25 µM
- IC50 [18]: 520 nM
- MIC [18]: 2.25 µM
- Activity [19]: Active
- MIC [20]: 4.67 µM
- Activity [21]: Active
- MIC [22]: 26.7 µM
- Activity [23]: >75%
- Activity [24]: Active
- IC50 [25]: 1600 nM
- MIC [25]: 20 µM
- Activity [26]: Active
- IC50 [27]: 13000 nM
- MIC [27]: 25 µM
- IC50 [28]: 7750 nM
- MIC [28]: 25 µM
- IC50 [29]: 880 nM
- MIC [29]: 12.5 µM
